Most compounds without a hit are left out; they make up all but 2.1% or so of the library.
Shn3 inh set2: inhibitors of Schnurri-3 3'UTR reporter in osteoblasts. Clone20 osteoblast Shn3 3'UTR firefly luciferase, 24 h. inhibition, % at 12.5 µM. hit rate 0.52% among 360,000;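 active = mean inhibition of at least 75% with every replicate also reaching 75%; inconclusive = mean inhibition at least 75% but some replicate below; inactive = mean inhibition below 75%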;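 also: 0% = median of neutral control wells and 100% = pilot-screen positive control compound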
FN deposit inh: fibronectin deposition inhibition | AID 743247 | inhibition, % at 12.6 µM | AH1F fibroblasts, Alexa488-fibronectin deposition fluorescence, overnight | hit rate 0.086% among 350,000;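 active = mean inhibition across replicates of 30% or more, regardless of how many single replicates reach that level; inconclusive = mean under 30% yet at least half of replicates reach 30%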;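 also: positive control wells lacked labelled fibronectin entirely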
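Material: AH1F fibroblast monolayer depositing Alexa488-labelled fibronectin into matrix / Amount: 10000 AH1F cells per well / Signal: fluorescence 485/525 nm / Medium: DMEM, 2% serum / Compound: single dose, pinned / Incubation: 1 h cell adhesion before compound, then overnight fibronectin incubation / Reagent: Alexa488-FN, 24 nM final / Read-out: inhibition of fibronectin deposition signal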
aSyn 5UTR inh: 5' untranslated region of α-synuclein, MLPCN primary screen | inhibition, % (tested at 7.5 µM) | alpha-synuclein 5'UTR reporter, inhibitor activity | AID 1813 | hit rate 0.82% among 300,000; in the data active = inhibition above about 60%; inconclusive = no clear call, values can overlap the other calls;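 also: H4 neuroglioblastoma cells stably carrying SNCA 5'UTR luciferase fusion; 0% = DMSO wells and 100% = positive control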
PAX8 reporter: inhibitors of PAX8 transcriptional activity in RMG-I cells; RMG-I TPO-luciferase reporter, SteadyGlo, 24 h; inhibition, % at 12.6 µM; hit rate 1.2% among 360,000; AID 652154;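 active = mean replicate inhibition at least 60% with every replicate also reaching 60%; inconclusive = only one of the two criteria is met; inactive = mean below 60% and not all replicates reaching 60%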;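 also: luciferase light reporting Pax8 driven TPO promoter activity; plate controls were median of neutral control wells for no effect and mitoxantrone controls for full effect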
EWS-Fli inh: EWS/Fli transcriptional activity inhibition; A673 NR0B1-luciferase reporter, viability-normalised; inhibition, % at 12.6 µM; hit rate 0.67% among 350,000; AID 651661;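 active = mean inhibition of at least 50% after viability correction, with every replicate also passing that limit; inconclusive = mean reaches 50% but only one of two replicates passes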;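 also: firefly luciferase signal divided by Alamar Blue viability fluorescence both relative to DMSO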
LMP1 NFkB inh: reduces LMP1-driven NF-kappaB luciferase signal; hit rate 0.69% among 350,000; inhibition, % at 12.5 µM; AID 504558; LMP1-induced NF-kappaB luciferase reporter cells, luminescence; in the data active = inhibition above about 41%; inconclusive = no clear call, values can overlap the other calls;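 also: 0% = neutral control wells and 100% = reference inhibitor control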
* marks the source's active call; other numbers are inactive results.

`Cc1ccc(CSc2nnc(SCC(=O)N/N=C/C=C/c3ccccc3[N+](=O)[O-])s2)cc1` gave Shn3 inh set2 -9, FN deposit inh 5, aSyn 5UTR inh 89*, PAX8 reporter -14, EWS-Fli inh 10 and LMP1 NFkB inh -11.
For C[C@H]1CCCCO[C@H](CN(C)S(=O)(=O)c2ccc(Cl)cc2)[C@@H](C)CN([C@@H](C)CO)C(=O)c2cc(NS(=O)(=O)c3ccccc3)ccc2O1 the results were FN deposit inh -6, PAX8 reporter 74* and EWS-Fli inh 23.
Screening O=C(Nc1c(Cl)cccc1Cl)Oc1cccc2cccnc12 returned Shn3 inh set2 75, FN deposit inh -1, PAX8 reporter 73* and EWS-Fli inh 26.
COc1ccc(-c2oc3cc(O)c(OC)c(O)c3c(=O)c2OC)cc1O was read as Shn3 inh set2 -18, FN deposit inh -4, PAX8 reporter 63*, EWS-Fli inh 36 and LMP1 NFkB inh -4.
O=C(Nc1ccc(N2CCN(C(=O)c3ccccc3)CC2)cc1)c1ccc([N+](=O)[O-])o1 was read as Shn3 inh set2 42, FN deposit inh 1, aSyn 5UTR inh -19, PAX8 reporter 100*, EWS-Fli inh 66* and LMP1 NFkB inh -19.
Screening COc1cccc(CNC(=O)C[C@H]2CC[C@H](NS(=O)(=O)c3ccccc3OC)[C@H](CO)O2)c1 returned PAX8 reporter -7 and EWS-Fli inh 8.
For CCN1[C@@H]2c3ccc(C4=CCCC4)c(=O)n3C[C@H]1[C@H](CO)[C@H]2C(=O)NCc1ccccn1 the results were EWS-Fli inh -6.
For CS(=O)(=O)Nc1ccc2c(c1)[C@H]1C[C@@H](CC(=O)NCc3ccccc3F)O[C@H](CO)[C@H]1O2 the results were FN deposit inh -2 and EWS-Fli inh 2.
C[C@@H]1CN([C@@H](C)CO)C(=O)c2cc(NS(=O)(=O)c3ccc(F)cc3)ccc2O[C@@H]1CN(C)C(=O)Nc1ccc(C(F)(F)F)cc1 was read as PAX8 reporter 71* and EWS-Fli inh -7.
O=C(N[C@@H]1CC[C@H](CCNC(=O)C2CCOCC2)O[C@H]1CO)c1ccncc1 was read as FN deposit inh 6, PAX8 reporter 1 and EWS-Fli inh -3.
For Cc1nn(-c2ccccc2)c(N2CCCC2)c1/C=N/NC(=O)c1ccccc1O the results were Shn3 inh set2 -7, FN deposit inh 13, aSyn 5UTR inh 36, PAX8 reporter -2 and LMP1 NFkB inh 10.
For CCCNC(=O)N1CC2(C1)CN(C(=O)CC1CC1)[C@H](CO)c1[nH]c3cc(OC)ccc3c12 the results were EWS-Fli inh -4.
O=C(Nc1ccccc1)N1CCCCN2[C@H](C1)[C@@H](c1ccc(C#Cc3ccccc3)cc1)[C@@H]2CO was read as PAX8 reporter 99* and EWS-Fli inh 4.
O=C(O)c1ccccc1C(=O)NCCc1ccc(Cl)cc1 was read as Shn3 inh set2 -47, FN deposit inh 3, aSyn 5UTR inh -3, PAX8 reporter 18, EWS-Fli inh -6 and LMP1 NFkB inh 2.
`CC(C)=NNc1ncnc2nc[nH]c12` gave Shn3 inh set2 51, FN deposit inh 2, PAX8 reporter 70*, EWS-Fli inh -2 and LMP1 NFkB inh -1.
Screening Cc1cc(C)nc(/N=C(\N)Nc2ccc(-c3ccccc3)cc2)n1 returned Shn3 inh set2 92*, FN deposit inh -1, aSyn 5UTR inh -32, PAX8 reporter 22, EWS-Fli inh 20 and LMP1 NFkB inh 16.
For COc1ccc2c3c(n(C)c2c1)[C@H](CO)N(C(=O)Nc1ccc(F)cc1)CC31CN(S(=O)(=O)c2cccc(F)c2)C1 the results were EWS-Fli inh -7.
`CCOC1=C2CN(S(=O)(=O)c3ccc(C)cc3)[C@H](c3cccc4ccccc34)C[C@H]2C(C#N)(C#N)C(C#N)(C#N)C1` gave Shn3 inh set2 61.
Screening COc1ccc(CN(C)C[C@@H]2Oc3ccc(N(C)C)cc3CC(=O)N([C@H](C)CO)C[C@H]2C)cc1 returned PAX8 reporter -8 and EWS-Fli inh -4.
`CC(C)(C)C(=O)Nc1nnc(SCC(=O)Nc2ccc3c(c2)OCO3)s1` gave Shn3 inh set2 19, FN deposit inh -4, aSyn 5UTR inh 24, PAX8 reporter 14 and LMP1 NFkB inh 46*.
For COc1ccc(-c2nn(-c3ccccc3)cc2C(=O)NC(=S)NNC(=O)c2ccncc2)cc1 the results were Shn3 inh set2 55, FN deposit inh 2, aSyn 5UTR inh 73*, PAX8 reporter -2, EWS-Fli inh 20 and LMP1 NFkB inh 36.
For Cc1ccc(C(=O)N/N=C/c2ccc([N+](=O)[O-])s2)cc1 the results were Shn3 inh set2 90*, aSyn 5UTR inh 108* and LMP1 NFkB inh 13.
O=C(Nc1ccccc1)N1CC(=O)N2[C@H](CO)[C@@H](c3ccc(C#CC4CCCC4)cc3)[C@@H]2C1 was read as FN deposit inh -10 and EWS-Fli inh 1.
`CC(C)c1ccc(-n2c(-c3ccccc3)c[n+]3c2CCc2ccccc2-3)cc1` gave Shn3 inh set2 81, FN deposit inh 13, aSyn 5UTR inh 78*, PAX8 reporter 90*, EWS-Fli inh 59* and LMP1 NFkB inh 18.
Screening COc1ccc(S(=O)(=O)N[C@@H]2CC[C@H](CC(=O)NCCc3ccccc3)O[C@H]2CO)cc1 returned FN deposit inh 8, PAX8 reporter -4 and EWS-Fli inh -5.
Screening CCCCCCCCCCCCCCCC[n+]1ccc(C(N)=O)cc1 returned Shn3 inh set2 69, FN deposit inh -16, PAX8 reporter 111* and LMP1 NFkB inh -2.
`O=C1c2ccccc2C(=O)c2c1cccc2N1CCCC1` gave Shn3 inh set2 6, FN deposit inh 4, aSyn 5UTR inh -49, PAX8 reporter -7, EWS-Fli inh -30 and LMP1 NFkB inh 3.
O=C(NNC(=O)C12CC3CC(CC(C3)C1)C2)c1ccccc1F was read as Shn3 inh set2 -12, FN deposit inh -7, aSyn 5UTR inh 53, PAX8 reporter 81*, EWS-Fli inh -3 and LMP1 NFkB inh 6.
`C[C@H]1CN(C)C(=O)c2cccc(N)c2O[C@H]1CN(C)C(=O)OC(C)(C)C` gave FN deposit inh 0.
COc1ccc(S(=O)(=O)N2CC[C@@H]3[C@@H](CO)N(C)c4ccc(-c5ccc(F)cc5)cc4[C@@H]32)cc1 was read as FN deposit inh -45, PAX8 reporter 66* and EWS-Fli inh 42.
Screening COc1ccc(NC(=O)N(C)C[C@H]2Oc3c(NS(=O)(=O)c4ccccc4)cccc3C(=O)N([C@@H](C)CO)C[C@H]2C)cc1 returned PAX8 reporter -5 and EWS-Fli inh -7.
Screening CCOC(=O)c1sc(NC(=O)CNCc2cccnc2)c(C(=O)OCC)c1C returned Shn3 inh set2 6, FN deposit inh -13, aSyn 5UTR inh 13, PAX8 reporter -5, EWS-Fli inh 8 and LMP1 NFkB inh -4.
